Source: ChEMBL document CHEMBL2046403, “Biochemical and pharmacological evaluation of 4-hydroxychromen-2-ones bearing polar C-3 substituents as anticoagulants” (Eur J Med Chem, 2012)

How the values were obtained:
Plasma [1] = experiment: Anticoagulant activity in human plasma assessed as prothrombin time at 1 mg/ml; format: functional
In short: (§1)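 Frozen human plasma (blood type A+) was used. Compounds were prepared at 1 mg/mL in a vehicle of 96% EtOH, 0.9% NaCl, 20% glycerol and phosphate buffer pH 7. Prothrombin time was measured by Quick method and reported in seconds and as INR, with SD from at least three measurements.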

Rattus norvegicus [2] = experiment: Hepatotoxicity in Wistar albino rat assessed as change in serum ALP level at 0.5 mg/kg, ip measured after 24 hrs; format: toxicity, organism-based; set-up: dose 0.5 mg/kg, route intraperitoneal; conditions: in vivo
Rattus norvegicus [3] = experiment: Hepatotoxicity in Wistar albino rat assessed as change in serum AST level at 0.5 mg/kg, ip measured after 24 hrs; format: toxicity, organism-based; set-up: dose 0.5 mg/kg, route intraperitoneal; conditions: in vivo
Rattus norvegicus [4] = experiment: Hepatotoxicity in Wistar albino rat assessed as change in serum iron level at 0.5 mg/kg, ip measured after 24 hrs; format: toxicity, organism-based; set-up: dose 0.5 mg/kg, route intraperitoneal; conditions: in vivo
Rattus norvegicus [5] = experiment: Hepatotoxicity in Wistar albino rat assessed as change in serum gamma-GT level at 0.5 mg/kg, ip measured after 24 hrs; format: toxicity, organism-based; set-up: dose 0.5 mg/kg, route intraperitoneal; conditions: in vivo
Rattus norvegicus [6] = experiment: Hepatotoxicity in Wistar albino rat assessed as change in serum bilirubin level at 0.5 mg/kg, ip measured after 24 hrs; format: toxicity, organism-based; set-up: dose 0.5 mg/kg, route intraperitoneal; conditions: in vivo
Rattus norvegicus [7] = experiment: Hepatotoxicity in Wistar albino rat assessed as change in serum protein level at 0.5 mg/kg, ip measured after 24 hrs; format: toxicity, organism-based; set-up: dose 0.5 mg/kg, route intraperitoneal; conditions: in vivo
Plasma [8] = experiment: Anticoagulant activity in Wistar albino rat plasma assessed as fibrin time; format: functional
In short: (§2)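 Adult albino Wistar rats (2.5 months old, 220–250 g), three per compound and control. […] Fibrin time and fibrinogen were determined on plasma. Fibrinogen was quantified by biuret method at 540 nm. At least three measurements, reported with standard deviation.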

Rattus norvegicus [9] = experiment: Hepatotoxicity in Wistar albino rat assessed as change in serum albumin level at 0.5 mg/kg, ip measured after 24 hrs; format: toxicity, organism-based; set-up: dose 0.5 mg/kg, route intraperitoneal; conditions: in vivo
Rattus norvegicus [10] = experiment: Toxicity in Wistar albino rat assessed as lethal dose at 0.5 mg/kg/day, ip administered for 5 days; format: organism-based; set-up: route intraperitoneal; conditions: in vivo, 120 h
Plasma [11] = experiment: Anticoagulant activity in Wistar albino rat plasma assessed as fibrinogen level; format: functional; in short: as §2
Plasma [12] = experiment: Anticoagulant activity in Wistar albino rat plasma assessed as prothrombin time at 0.1 mg/kg, ip; format: functional; conditions: route intraperitoneal
In short: (§3)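 Adult Wistar rats (2.5 months, 220–250 g), three per compound and control, were given a single i.p. dose of 0.1 or 0.5 mg/kg in ethanol solution and sacrificed 24 h later. […] Plasma prothrombin time was measured by Quick method and reported in seconds and as INR, from at least three measurements.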

Rattus norvegicus [13] = experiment: Hepatotoxicity in Wistar albino rat assessed as change in serum ALT level at 0.5 mg/kg, ip measured after 24 hrs; format: toxicity, organism-based; set-up: dose 0.5 mg/kg, route intraperitoneal; conditions: in vivo
Plasma [14] = experiment: Anticoagulant activity in Wistar albino rat plasma assessed as fibrinogen level at 0.5 mg/kg/day, ip administered for 5 days; format: functional; conditions: route intraperitoneal
In short: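 Wistar rats (220–250 g), three per group, got one i.p. dose of 0.5 mg/kg per day for five days and were sacrificed on day six. […] Plasma fibrinogen was measured by biuret method at 540 nm.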

Plasma [15] = experiment: Anticoagulant activity in Wistar albino rat plasma assessed as prothrombin time at 0.5 mg/kg/day, ip administered for 5 days measured after second dose; format: functional; conditions: route intraperitoneal
In short: (§4)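 Wistar rats, three per group, were dosed i.p. at 0.5 mg/kg per day over five days in ethanol solution and sacrificed on day six. Plasma prothrombin time was measured by Quick method after the second 0.5 mg/kg administration, reported in seconds and INR. Where animals were dosed more than once, PTs were averaged.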

Plasma [16] = experiment: Anticoagulant activity in Wistar albino rat plasma assessed as prothrombin time at 0.5 mg/kg, ip; format: functional; conditions: route intraperitoneal
In short: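 Adult Wistar rats (2.5 months, 220–250 g), three per compound and control, were given a single i.p. dose of 0.1 or 0.5 mg/kg in ethanol solution and sacrificed 24 h later. Plasma prothrombin time was measured by Quick method and reported in seconds and as INR, from at least three measurements.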

Rattus norvegicus [17] = experiment: Drug metabolism in Wistar albino rat assessed as 7-hydroxycoumarin level in urine at 1 mg/kg, ip measured after 72 hrs by GC/MS analysis; conditions: in vivo
Plasma [18] = experiment: Anticoagulant activity in Wistar albino rat plasma assessed as prothrombin time at 0.5 mg/kg, ip relative to untreated control; format: functional; conditions: route intraperitoneal
In short: (§5)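 Rats (Wistar, 220–250 g, n=3 per group) were dosed i.p. with 0.5 mg/kg compound in ethanol solution. Prothrombin time was measured in plasma by Quick method and expressed as fold of the matching control value. […] Groups were compared by one-way ANOVA with Dunnett T3 or Bonferroni post-hoc tests.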

Rattus norvegicus [19] = experiment: Hepatotoxicity in Wistar albino rat assessed as change in serum AST level at 0.5 mg/kg, ip measured after 24 hrs relative to untreated control; format: toxicity, organism-based; set-up: dose 0.5 mg/kg, route intraperitoneal; conditions: in vivo
In short: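 Serum AST was measured 24 h after a single 0.5 mg/kg i.p. dose (ethanol solution) in Wistar rats, three per group, by IFCC UV kinetic method at 340 nm. Activity was expressed as fold of the negative (96% ethanol) control, and compared by one-way ANOVA with post-hoc tests.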

Rattus norvegicus [20] = experiment: Hepatotoxicity in Wistar albino rat assessed as change in serum ALT level at 0.5 mg/kg/day, ip administered for 5 days measured after second compound dose; conditions: in vivo, 120 h
Rattus norvegicus [21] = experiment: Hepatotoxicity in Wistar albino rat assessed as change in serum AST level at 0.5 mg/kg/day, ip administered for 5 days measured after second compound dose; conditions: in vivo, 120 h
Plasma [22] = experiment: Anticoagulant activity in Wistar albino rat plasma assessed as prothrombin time at 0.5 mg/kg, ip relative to warfarin; format: functional; conditions: route intraperitoneal; in short: as §5
Rattus norvegicus [23] = experiment: Hepatotoxicity in Wistar albino rat assessed as change in serum gamma-GT level at 0.5 mg/kg, ip administered for 5 days measured after second compound dose; format: toxicity, organism-based; set-up: dose 0.5 mg/kg, route intraperitoneal; conditions: in vivo, 120 h
Rattus norvegicus [24] = experiment: Anticoagulant activity in Wistar rats in vivo assessed as prothrombin time
Rattus norvegicus [25] = experiment: Drug metabolism in Wistar albino rat assessed as coumarin-7-glucuronide level in urine at 1 mg/kg, ip measured after 72 hrs by GC/MS analysis; conditions: in vivo
Rattus norvegicus [26] = experiment: Hepatotoxicity in Wistar albino rat assessed as change in serum iron level at 0.5 mg/kg/day, ip administered for 5 days measured after second compound dose; format: toxicity, organism-based; set-up: route intraperitoneal; conditions: in vivo, 120 h
Plasma [27] = experiment: Anticoagulant activity in Wistar albino rat plasma assessed as international normalized ratio at 0.1 mg/kg, ip; format: functional; conditions: route intraperitoneal; in short: as §3
[28] = target: VKORC1 (Rattus norvegicus); experiment: Inhibition of VKORC1
Plasma [29] = experiment: Anticoagulant activity in human plasma assessed as international normalized ratio at 1 mg/ml; format: functional; in short: as §1
Plasma [30] = experiment: Anticoagulant activity in Wistar albino rat plasma assessed as international normalized ratio at 0.5 mg/kg, ip; format: functional; conditions: route intraperitoneal; in short: as §3
Plasma [31] = experiment: Anticoagulant activity in Wistar albino rat plasma assessed as international normalized ratio at 0.5 mg/kg/day, ip administered for 5 days measured after second dose; format: functional; conditions: route intraperitoneal; in short: as §4

SMILES	PT (Plasma [1])	Activity (Rattus norvegicus [2])	Activity (Rattus norvegicus [3])	Activity (Rattus norvegicus [4])	Activity (Rattus norvegicus [5])	Activity (Rattus norvegicus [6])	Activity (Rattus norvegicus [7])	Time (Plasma [8])	Activity (Rattus norvegicus [9])	Activity (Plasma [11])	PT (Plasma [12])	Activity (Rattus norvegicus [13])	Activity (Plasma [14])	PT (Plasma [15])	PT (Plasma [16])	Drug metabolism (Rattus norvegicus [17])	fold change (FC) (Rattus norvegicus [19])	ALT (Rattus norvegicus [20])	AST (Rattus norvegicus [21])	Activity (Rattus norvegicus [23])	further results
CC(=O)CC(c1ccccc1)c1c(O)c2ccccc2oc1=O (stereo unspecified) [WARFARIN]	18.5 s	170 U/L	277.3 U/L	22.3 µmol/L	3.4 U/L	1.3 µmol/L	59.4 g/L	33.4 s	34.5 g/L	1.9 g/L	10.3 s	51.5 U/L									Activity (Rattus norvegicus [10]): Toxic
O=c1oc2ccccc2c(O)c1-c1csc(Nc2cccc([N+](=O)[O-])c2)n1	24.4 s	225 U/L	294.6 U/L	29.7 µmol/L	2.8 U/L	2.2 µmol/L	64.2 g/L	>500 s	39.7 g/L	0.6 g/L	9.6 s	52.4 U/L	1.74 g/L	28.1 s	14.4 s	Active	1.74	65.1 U/L	210.7 U/L	2.6 U/L	fold change (FC) (Plasma [18]): 1.48; fold change (FC) (Plasma [22]): 1.18; IC50 (Rattus norvegicus [24]): 741 µM; Drug metabolism (Rattus norvegicus [25]): Active; Activity (Rattus norvegicus [26]): 17.3 µmol/L
CCOC(=O)C(C(=O)OCC)=C(C)c1c(O)c2ccccc2oc1=O	23 s	513 U/L	238.3 U/L	28.4 µmol/L	3.1 U/L	2 µmol/L	67.2 g/L	51.3 s	35.2 g/L	5.1 g/L	10.3 s	71.8 U/L	1.6 g/L	30 s	10.5 s	Active	1.41	55.5 U/L	209.9 U/L	2.3 U/L	Ratio (Plasma [27]): 0.13; Ki [28]: 68.9 µM; fold change (FC) (Plasma [18]): 1.08; Ratio (Plasma [29]): 1.99; Ratio (Plasma [30]): 0.13; Activity (Plasma [22]): 86.06%; Ratio (Plasma [31]): 0.13; IC50 (Rattus norvegicus [24]): 141 µM; Drug metabolism (Rattus norvegicus [25]): Active; Activity (Rattus norvegicus [26]): 17.7 µmol/L
Cc1cccc(Nc2nc(-c3c(O)c4ccccc4oc3=O)cs2)c1	25 s	172 U/L	284.6 U/L	28.4 µmol/L	2.2 U/L	1.8 µmol/L	66.2 g/L	27.6 s	41.9 g/L	2 g/L	9.6 s	67.3 U/L	1.2 g/L	28.1 s	9.7 s	Active	1.68	62.4 U/L	175.5 U/L	3 U/L	Activity (Plasma [22]): 79.51%; IC50 (Rattus norvegicus [24]): 69.2 µM; Drug metabolism (Rattus norvegicus [25]): Active; Activity (Rattus norvegicus [26]): 17.3 µmol/L
O=c1oc2ccccc2c(O)c1-c1csc(Nc2ccc(S(=O)(=O)O)cc2)n1	26.5 s	164 U/L	269.7 U/L	19.3 µmol/L	2.4 U/L	1.6 µmol/L	64.9 g/L	>500 s	40.8 g/L		10.4 s	58.4 U/L	0.9 g/L	28.6 s	12.4 s	Active	1.59	63 U/L	207.5 U/L	2.2 U/L	Ratio (Plasma [27]): 0.82; Ki [28]: 44.8 µM; fold change (FC) (Plasma [18]): 1.27; Ratio (Plasma [29]): 2.6; Ratio (Plasma [30]): 0.84; fold change (FC) (Plasma [22]): 1.18; Ratio (Plasma [31]): 1.38; IC50 (Rattus norvegicus [24]): 141 µM; Drug metabolism (Rattus norvegicus [25]): Active; Activity (Rattus norvegicus [26]): 19 µmol/L
